Reference: ChEMBL document CHEMBL1123123, “Orally absorbable cephalosporin antibiotics. 2. Structure-activity studies of bicyclic glycine derivatives of 7-aminodeacetoxycephalosporanic acid” (1985)
Converted amounts (≈) assume the structure as drawn.

Experiments:
Format in all cases: functional
Staphylococcus aureus [1] = assay: Antibacterial activity against methicillin resistant Staphylococcus aureus S13E.
Outline: (§1)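 Agar dilution susceptibility test following a previously published method; value recorded as MIC. Racemic compounds were separated by preparative HPLC and only the R epimers were tested.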

Staphylococcus aureus [2] = assay: Antibacterial activity against penicillin G sensitive Staphylococcus aureus X1.1
Staphylococcus aureus [3] = assay: Antibacterial activity against penicillin G resistant Staphylococcus aureus V41.; outline: as §1
[4] = system: Staphylococcus epidermidis; assay: The compound was tested for antibacterial activity against Staphylococcus epidermidis EP11.
Haemophilus influenzae [5] = assay: The compound was tested for antibacterial activity against sensitive Haemophilus influenzae C.L.
Streptococcus pyogenes = assay: The compound was tested for antibacterial activity against Streptococcus pyogenes C203.
Haemophilus influenzae [6] = assay: The compound was tested for antibacterial activity against resistant Haemophilus influenzae 76.; outline: as §1
Streptococcus = assay: The compound was tested for antibacterial activity against Streptococcus group D X66.
Streptococcus pneumoniae = assay: The compound was tested for antibacterial activity against Streptococcus pneumoniae Park.
Staphylococcus aureus [7] = assay: Antibacterial activity against methicillin resistant Staphylococcus aureus X400.; outline: as §1
Staphylococcus aureus [8] = assay: Aantibacterial activity against methicillin resistant Staphylococcus aureus S13E.; outline: as §1
Mus musculus [9] = assay: Dose administered orally in mice infected with Staphylococcus aureus.; details: po
Outline: (§2)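 Mice were used in groups of 10 and inoculated with S. aureus, S. pyogenes or S. pneumoniae. Drug was given orally or subcutaneously at 1 and 5 h after inoculation. The ED50 was determined from the dosed groups.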

Mus musculus [10] = assay: Dose administered subcutaneously in mice infected with Staphylococcus aureus.; details: sc; outline: as §2
Mus musculus [11] = assay: Dose administered subcutaneously in mice infected with Streptococcus pyogenes; details: sc; outline: as §2
Mus musculus [12] = assay: Dose administered orally in mice infected with Streptococcus pneumoniae; details: po; outline: as §2
Mus musculus [13] = assay: Dose administered subcutaneously in mice infected with Streptococcus pneumoniae; details: sc; outline: as §2
Mus musculus [14] = assay: Dose administered orally in mice infected with Streptococcus pyogenes.; details: po; outline: as §2

Row | Structure (SMILES) | MIC (Staphylococcus aureus [1]) [µg/mL] | MIC (Staphylococcus aureus [2]) [µg/mL] | MIC (Staphylococcus aureus [3]) [µg/mL] | MIC [4] [µg/mL] | MIC (Haemophilus influenzae [5]) [µg/mL] | MIC (Streptococcus pyogenes) [µg/mL] | MIC (Haemophilus influenzae [6]) [µg/mL] | MIC (Streptococcus) [µg/mL] | MIC (Streptococcus pneumoniae) [µg/mL] | MIC (Staphylococcus aureus [7]) [µg/mL] | MIC (Staphylococcus aureus [8]) [µg/mL] | ED50 (Mus musculus [9]) [mg/kg] | ED50 (Mus musculus [10]) [mg/kg] | ED50 (Mus musculus [11]) [mg/kg] | ED50 (Mus musculus [12]) [mg/kg] | ED50 (Mus musculus [13]) [mg/kg] | ED50 (Mus musculus [14]) [mg/kg]
1 | CC1=C(C(=O)O)N2C(=O)C(NC(=O)C(N)c3cc4sccc4s3)C2SC1 (stereo not drawn) | 64 (≈ 156 µM) | 0.5 (≈ 1.22 µM) | 32 (≈ 78.1 µM) | 16 (≈ 39.1 µM) | 64 (≈ 156 µM) | 0.25 (≈ 0.61 µM) | 2 (≈ 4.88 µM) | > 64 | 1 (≈ 2.44 µM) | > 64 |  |  |  |  |  |  | 
2 | CC1=C(C(=O)O)N2C(=O)C(NC(=O)C(N)c3cccc4c(C)csc34)C2SC1 (stereo not drawn) |  | 2 (≈ 4.79 µM) | 16 (≈ 38.3 µM) | 8 (≈ 19.2 µM) | 8 (≈ 19.2 µM) | 1 (≈ 2.4 µM) | 1 (≈ 2.4 µM) | 64 (≈ 153 µM) | 2 (≈ 4.79 µM) | 64 (≈ 153 µM) | 64 (≈ 153 µM) |  |  |  |  |  | 
3 | CC1=C(C(=O)O)N2C(=O)C(NC(=O)C(N)c3cc4ccsc4s3)C2SC1 (stereo not drawn) | 16 (≈ 39.1 µM) | 0.5 (≈ 1.22 µM) | 32 (≈ 78.1 µM) | 4 (≈ 9.77 µM) | 8 (≈ 19.5 µM) | 0.25 (≈ 0.61 µM) | 2 (≈ 4.88 µM) | > 64 | 0.5 (≈ 1.22 µM) | > 64 |  |  |  |  |  |  | 
4 | CC1=C(C(=O)O)N2C(=O)C(NC(=O)C(N)c3cccc4sccc34)C2SC1 (stereo not drawn) | 64 (≈ 159 µM) | 2 (≈ 4.96 µM) | 16 (≈ 39.7 µM) | 16 (≈ 39.7 µM) | 4 (≈ 9.91 µM) | 0.25 (≈ 0.62 µM) | 2 (≈ 4.96 µM) | 64 (≈ 159 µM) | 1 (≈ 2.48 µM) | 64 (≈ 159 µM) |  |  |  |  |  |  | 
5 | CC1=C(C(=O)O)N2C(=O)C(NC(=O)C(N)c3ccc4sccc4c3)C2SC1 (stereo not drawn) | 64 (≈ 159 µM) | 0.5 (≈ 1.24 µM) | 4 (≈ 9.91 µM) | 2 (≈ 4.96 µM) | 8 (≈ 19.8 µM) | 0.125 (≈ 0.31 µM) | 4 (≈ 9.91 µM) | 64 (≈ 159 µM) | 0.5 (≈ 1.24 µM) | 64 (≈ 159 µM) |  |  |  |  |  |  | 
6 | CC(=O)N1CCc2cc(C(N)C(=O)NC3C(=O)N4C(C(=O)O)=C(C)CSC34)ccc21 (stereo not drawn) | 64 (≈ 149 µM) | 2 (≈ 4.65 µM) | 64 (≈ 149 µM) | 8 (≈ 18.6 µM) | 16 (≈ 37.2 µM) | 1 (≈ 2.32 µM) | 8 (≈ 18.6 µM) | 64 (≈ 149 µM) | 1 (≈ 2.32 µM) | 64 (≈ 149 µM) |  | 0.85 | 2.11 | 0.79 | 9.3 | 10.6 | 2.6
7 | CC1=C(C(=O)O)N2C(=O)[C@@H](NC(=O)[C@H](N)c3ccccc3)[C@H]2SC1 [CEPHALEXIN ANHYDROUS] |  | 4 (≈ 11.5 µM) |  | 32 (≈ 92.1 µM) | 8 (≈ 23 µM) | 0.5 (≈ 1.44 µM) | 8 (≈ 23 µM) |  | 2 (≈ 5.76 µM) |  |  | 0.9 | 1.66 | 2.9 | 37 | 30.5 | 1.77
